Data: ChEMBL document CHEMBL1129431, “Derivatives of (R)- and (S)-5-fluoro-8-hydroxy-2-(dipropylamino)tetralin: synthesis and interactions with 5-HT1A receptors” (J Med Chem, 1996)

Key:
[1] = biological target: T1, 5-hydroxytryptamine receptor 1A (Rattus norvegicus, UniProt P19327); experiment: Binding affinity against rat hippocampal 5-hydroxytryptamine 1A (5-HT1A) receptor determined using [3H]8-OH-DPAT as radioligand; format: tissue-based, Hippocampus
T1 sequence (P19327 whole entry): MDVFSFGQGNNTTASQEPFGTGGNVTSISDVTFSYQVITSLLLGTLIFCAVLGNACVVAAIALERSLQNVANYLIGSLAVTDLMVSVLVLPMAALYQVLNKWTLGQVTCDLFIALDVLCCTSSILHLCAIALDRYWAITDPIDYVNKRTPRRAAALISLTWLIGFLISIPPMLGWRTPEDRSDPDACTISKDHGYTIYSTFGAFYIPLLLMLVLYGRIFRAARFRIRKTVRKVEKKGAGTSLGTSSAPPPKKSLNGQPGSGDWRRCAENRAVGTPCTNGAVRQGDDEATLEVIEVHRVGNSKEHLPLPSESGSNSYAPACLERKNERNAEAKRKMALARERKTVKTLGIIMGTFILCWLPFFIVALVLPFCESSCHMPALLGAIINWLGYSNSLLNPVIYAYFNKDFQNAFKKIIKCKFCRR

[2] = biological target: T2, 5-hydroxytryptamine receptor 1A (Rattus norvegicus) (UniProt P19327); conditions: 0.05 uM
T2 sequence (whole entry): T1 sequence (P19327 whole entry)

[3] = biological target: T2, 5-hydroxytryptamine receptor 1A (Rattus norvegicus); experiment: Effect on 5-hydroxytryptamine 1A receptor mediated inhibition of VIP-stimulated cAMP production at dose of 0.1 uM + 1 uM 5-HT.; format: functional; conditions: values are per cent of control
Summary of the method: (§1)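 GH4ZD10 cells expressing rat 5-HT1A receptors were detached with EBSS plus 1 mM EDTA and resuspended to ~1×10^7 cells/mL in Ham's F10 with 0.01% ascorbic acid and 0.1 mM IBMX. After 1 h preincubation at 37 °C they were diluted to 0.8-1.5×10^6 cells/mL, then incubated 20 min at 37 °C with VIP (39 nM final) plus compound, alone or with 5-HT, in duplicate. The reaction was stopped by boiling. cAMP was measured in triplicate by protein-binding assay and expressed as % of the VIP-stimulated response.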

[4] = biological target: T2, 5-hydroxytryptamine receptor 1A (Rattus norvegicus); experiment: Effect on 5-hydroxytryptamine 1A receptor mediated inhibition of VIP-stimulated cAMP production at dose of 1 uM; format: functional; conditions: values are per cent of control; summary of the method: as §1
[5] = biological target: T2, 5-hydroxytryptamine receptor 1A (Rattus norvegicus); experiment: Effect on 5-hydroxytryptamine 1A receptor mediated inhibition of VIP-stimulated cAMP production at dose of 50 uM; format: functional; conditions: values are per cent of control
Summary of the method: (§2)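 GH4ZD10 cells expressing rat 5-HT1A receptors, detached with EDTA-supplemented Ca/Mg-free EBSS and resuspended in Ham's F10 with 0.01% ascorbic acid and 0.1 mM IBMX. Preincubated 1 h at 37 °C, then 0.8-1.5×10^6 cells/mL incubated 20 min at 37 °C with VIP (39 nM final) plus compounds. Duplicate samples stopped by boiling. cAMP measured in triplicate by protein-binding assay. Results are given as % of the VIP-stimulated response.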

[6] = biological target: T2, 5-hydroxytryptamine receptor 1A (Rattus norvegicus); experiment: Effect on 5-hydroxytryptamine 1A receptor mediated inhibition of VIP-stimulated cAMP production at dose of 1 uM+ 50 uM 5-HT.; format: functional; conditions: values are per cent of control; summary of the method: as §2
[7] = biological target: T2, 5-hydroxytryptamine receptor 1A (Rattus norvegicus); experiment: Effect on 5-hydroxytryptamine 1A receptor mediated inhibition of VIP-stimulated cAMP production at dose of 10 uM; format: functional; conditions: values are per cent of control; summary of the method: as §1
[8] = biological target: T2, 5-hydroxytryptamine receptor 1A (Rattus norvegicus); experiment: Effect on 5-hydroxytryptamine 1A receptor mediated inhibition of VIP-stimulated cAMP production at dose of 50 uM+ 50 uM 5-HT.; format: functional; conditions: values are per cent of control; summary of the method: as §2
[9] = biological target: T2, 5-hydroxytryptamine receptor 1A (Rattus norvegicus); experiment: Effect on 5-hydroxytryptamine 1A receptor mediated inhibition of VIP-stimulated cAMP production at dose of 1 uM+ 1 uM 5-HT.; format: functional; conditions: values are per cent of control; summary of the method: as §2
[10] = biological target: T2, 5-hydroxytryptamine receptor 1A (Rattus norvegicus); experiment: Effect on 5-hydroxytryptamine 1A receptor mediated inhibition of VIP-stimulated cAMP production at dose of 0.05 uM; format: functional; conditions: values are per cent of control; summary of the method: as §2
[11] = biological target: T2, 5-hydroxytryptamine receptor 1A (Rattus norvegicus); experiment: Effect on 5-hydroxytryptamine 1A receptor mediated inhibition of VIP-stimulated cAMP production at dose of 10 uM+ 10 uM 5-HT.; format: functional; conditions: values are per cent of control; summary of the method: as §2

## CCCN(CCCCN1C(=O)CC2(CCCC2)CC1=O)[C@H]1CCc2c(F)ccc(OC)c2C1
[1]
  Ki: 4.9 nM
[2]
  response, % of control: 87%
[3]
  response, % of control: 50%
[4]
  response, % of control: 79%
[5]
  response, % of control: 39%
[6]
  response, % of control: 41%

## CCCN(CCCCN1C(=O)CC2(CCCC2)CC1=O)[C@H]1CCc2c(F)ccc(C(C)=O)c2C1
[7]
  response, % of control: 109%
[1]
  Ki: 13.9 nM
[8]
  response, % of control: 91%
[9]
  response, % of control: 91%
[3]
  response, % of control: 70%
[4]
  response, % of control: 97%
[10]
  response, % of control: 104%
[11]
  response, % of control: 102%
[5]
  response, % of control: 93%
